Results: ChEMBL document CHEMBL2163314, “Potent aminocyclitol glucocerebrosidase inhibitors are subnanomolar pharmacological chaperones for treating gaucher disease” (J Med Chem, 2012)
Activity calls are given as the source filed them. The calls are words filed in the database; no cut-off is given here.

Assays:
[1] = target: T1, Beta-galactosidase (Homo sapiens) (UniProt P16278); experiment: Inhibition of lysosomal beta-galactosidase in human fibroblast at 50 uM after 24 hrs
T1 sequence (whole entry): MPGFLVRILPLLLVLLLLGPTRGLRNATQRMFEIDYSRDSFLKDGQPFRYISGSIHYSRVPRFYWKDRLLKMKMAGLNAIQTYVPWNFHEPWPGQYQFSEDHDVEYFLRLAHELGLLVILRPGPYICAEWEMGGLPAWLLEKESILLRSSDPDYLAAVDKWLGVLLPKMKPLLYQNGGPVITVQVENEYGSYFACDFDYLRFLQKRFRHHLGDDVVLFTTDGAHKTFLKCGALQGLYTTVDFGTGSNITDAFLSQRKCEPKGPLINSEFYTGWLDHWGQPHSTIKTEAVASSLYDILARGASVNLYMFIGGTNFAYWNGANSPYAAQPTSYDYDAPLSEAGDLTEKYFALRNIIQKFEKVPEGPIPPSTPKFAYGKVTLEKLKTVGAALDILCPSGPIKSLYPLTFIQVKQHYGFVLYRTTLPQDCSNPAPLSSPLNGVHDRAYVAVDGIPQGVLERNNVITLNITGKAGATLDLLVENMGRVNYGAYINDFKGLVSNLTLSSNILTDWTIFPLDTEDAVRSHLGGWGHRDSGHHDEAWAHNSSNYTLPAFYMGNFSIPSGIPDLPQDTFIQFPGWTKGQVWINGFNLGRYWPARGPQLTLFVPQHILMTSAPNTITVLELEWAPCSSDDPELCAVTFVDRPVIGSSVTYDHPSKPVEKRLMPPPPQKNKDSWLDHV
Summary of the method: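 Wild-type human fibroblasts (DMEM, 10% FBS, passages 14–30) were plated overnight, then exposed to compound in fresh medium for 24 h at 37 °C, 5% CO2. Lysosomal enzyme activity was then assayed in intact monolayers after the medium was removed. Triplicate determinations.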

[2] = target: T2, Lysosomal acid glucosylceramidase (Homo sapiens, UniProt P04062); experiment: Competitive inhibition of recombinant Imiglucerase using 4-methylumbelliferyl-beta-D-glucopyranoside as substrate preincubated for 30 mins before substrate addition at pH 7.0 by Dixon plot assay
T2 sequence (P04062 whole entry): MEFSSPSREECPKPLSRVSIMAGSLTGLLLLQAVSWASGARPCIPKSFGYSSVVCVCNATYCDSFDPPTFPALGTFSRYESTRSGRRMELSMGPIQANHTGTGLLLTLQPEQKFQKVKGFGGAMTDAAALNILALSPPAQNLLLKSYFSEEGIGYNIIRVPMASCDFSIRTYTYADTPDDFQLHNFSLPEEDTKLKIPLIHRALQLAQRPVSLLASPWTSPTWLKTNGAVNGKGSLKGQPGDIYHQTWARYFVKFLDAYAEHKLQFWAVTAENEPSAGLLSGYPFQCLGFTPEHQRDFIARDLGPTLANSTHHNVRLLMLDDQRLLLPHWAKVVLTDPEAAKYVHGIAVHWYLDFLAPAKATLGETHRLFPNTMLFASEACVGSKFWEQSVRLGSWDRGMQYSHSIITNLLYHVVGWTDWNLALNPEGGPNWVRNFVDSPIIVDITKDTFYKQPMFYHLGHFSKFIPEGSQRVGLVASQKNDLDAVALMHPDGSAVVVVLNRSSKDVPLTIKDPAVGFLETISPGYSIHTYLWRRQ

[3] = target: T3, Lysosomal acid glucosylceramidase (Homo sapiens) (UniProt P04062); experiment: Inhibition of lysosomal beta-glucosidase in human fibroblast using 4-methylumbelliferyl-beta-D-glucopyranoside as substrate preincubated at 5 uM for 24 hrs before substrate addition measured after 2 hrs by fluorimetry
T3 sequence (whole entry): T2 sequence (P04062 whole entry)
Summary of the method: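 Wild-type human fibroblasts (DMEM, 10% FBS; passages 14–30) plated overnight, then compound in fresh medium for 24 h at 37 °C, 5% CO2. Intact washed monolayers given PBS plus 200 mM acetate pH 4.0 and 5 mM 4-MU-β-glucoside, 37 °C for 2 h. Stopped by lysis in glycine/NaOH pH 10.6. Fluorescence at 355/460 nm; triplicate.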

[4] = test system: Saccharomyces cerevisiae; experiment: Inhibition of bakers yeast alpha-glucosidase at100 uM
[5] = target: Alpha-galactosidase (Coffea arabica) (UniProt Q42656); experiment: Inhibition of green coffee beans alpha-galactosidase at 100 uM
Alpha-galactosidase (Coffea arabica), sequence (Q42656 16-378 limits assumed): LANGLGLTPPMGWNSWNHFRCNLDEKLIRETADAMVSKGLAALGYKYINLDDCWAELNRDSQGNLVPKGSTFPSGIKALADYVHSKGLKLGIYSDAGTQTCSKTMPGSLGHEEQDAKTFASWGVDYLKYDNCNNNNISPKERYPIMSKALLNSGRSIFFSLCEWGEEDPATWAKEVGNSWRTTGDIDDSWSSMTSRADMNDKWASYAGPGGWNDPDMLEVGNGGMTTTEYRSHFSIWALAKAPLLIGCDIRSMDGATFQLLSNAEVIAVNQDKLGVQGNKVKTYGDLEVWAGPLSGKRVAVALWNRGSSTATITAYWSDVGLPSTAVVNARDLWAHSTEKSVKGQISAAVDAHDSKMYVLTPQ

[6] = target: Lysosomal alpha-glucosidase (Homo sapiens) (UniProt P10253); experiment: Inhibition of lysosomal alpha-glucosidase in human fibroblast at 5 uM after 24 hrs
[7] = target: T1, Beta-galactosidase (Homo sapiens); experiment: Inhibition of lysosomal beta-galactosidase in human fibroblast at 5 uM after 24 hrs
[8] = target: T4, Beta-galactosidase (Bos taurus) (UniProt Q58D55); experiment: Inhibition of bovine liver beta-galactosidase at 100 uM
T4 sequence (whole entry): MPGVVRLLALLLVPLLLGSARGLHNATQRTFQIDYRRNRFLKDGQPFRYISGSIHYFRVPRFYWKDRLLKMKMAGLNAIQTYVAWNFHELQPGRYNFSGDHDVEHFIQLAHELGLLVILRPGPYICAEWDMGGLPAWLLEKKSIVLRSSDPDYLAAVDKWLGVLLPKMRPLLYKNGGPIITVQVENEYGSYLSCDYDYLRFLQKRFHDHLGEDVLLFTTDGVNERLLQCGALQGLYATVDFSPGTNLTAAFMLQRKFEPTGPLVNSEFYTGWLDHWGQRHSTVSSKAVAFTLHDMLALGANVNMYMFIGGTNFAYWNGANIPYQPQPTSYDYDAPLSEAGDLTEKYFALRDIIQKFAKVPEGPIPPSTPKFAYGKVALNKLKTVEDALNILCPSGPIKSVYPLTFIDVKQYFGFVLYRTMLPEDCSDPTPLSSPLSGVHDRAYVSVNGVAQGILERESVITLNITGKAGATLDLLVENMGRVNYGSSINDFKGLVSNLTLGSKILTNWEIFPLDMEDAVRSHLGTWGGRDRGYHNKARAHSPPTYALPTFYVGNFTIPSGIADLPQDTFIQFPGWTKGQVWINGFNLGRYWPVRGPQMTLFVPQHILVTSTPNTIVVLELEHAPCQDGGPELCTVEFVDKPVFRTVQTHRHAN

SMILES | inhibition [1] | IC50 [2] | inhibition [3] | inhibition [4] | inhibition [5] | inhibition [6] | inhibition [7] | inhibition [8]
CCCCCCCCCN[C@H]1[C@H](O)[C@@H](O)[C@H](O)[C@@H](O)[C@H]1OC.Cl | inactive | 19 nM | > 39% | inactive | inactive |  |  | 
CCCCCCCCCN[C@H]1[C@H](O)[C@@H](O)[C@H](O)[C@@H](O)[C@@H]1OCCCCCCCCC.Cl |  | 170 nM | > 39% | inactive | inactive | < 16% | < 16% | 
CCCCCCCCCN[C@H]1[C@H](O)[C@@H](O)[C@H](O)[C@@H](O)[C@@H]1OC.Cl | inactive | 670 nM |  | inactive | inactive |  |  | 
CCCCCCCCCN[C@H]1[C@H](O)[C@@H](O)[C@H](O)[C@@H](O)[C@@H]1O | inactive | 780 nM |  | inactive | inactive |  |  | 
CCCCCCCCCN(CCCCCCCCC)[C@@H]1[C@H](O)[C@H](O)[C@@H](O)[C@H](O)[C@H]1O.Cl |  | 530 nM | > 39% | inactive | inactive | < 16% | < 16% | 
CCCCCCCCCN[C@@H]1[C@H](O)[C@@H](O)[C@H](O)[C@@H](O)[C@@H]1O | inactive | 24900 nM |  | inactive | inactive |  |  | 74%
CCCCCCCCCN[C@@H]1[C@H](O)[C@H](O)[C@@H](O)[C@H](O)[C@H]1O.Cl | inactive | 25 nM | > 39% | inactive | inactive |  |  | 
CCCCCCCCCO[C@H]1[C@@H](N)[C@H](O)[C@@H](O)[C@H](O)[C@H]1O.Cl | inactive | 120 nM | > 39% | inactive | inactive |  |  | 74%
CCCCCCCCCN[C@H]1[C@H](O)[C@@H](O)[C@H](O)[C@@H](O)[C@H]1OCCCCCCCCC.Cl |  | 5 nM | > 39% | inactive | inactive | inactive | inactive | 74%
